16 molecules from ChEMBL document CHEMBL1152481, “Synthesis of 2-(4-substitutedmethylpiperazin-1-yl)-N-(3,4-dihydro-3-oxo-2H-benzo[b][1,4]oxazin-7-yl)acetamides and their positive inotropic evaluation” (2009) can be followed below.

For test [1], the species on record is Oryctolagus cuniculus. Nature of the test: Negative inotropic activity in perfused rabbit left atrium assessed as stroke volume at 10 uM. In kind it is functional, tissue-based. The note with it: Cardiac atrium. The method in brief: (§1)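 Field-stimulated at a fixed 1.5 Hz, 60 min stabilization. Single dose, DMSO-dissolved and buffer-diluted, applied after a control circulation; 12-min circulations. Stroke volume read from the cannula water column at end diastole every 2 min, reported as mean % increase.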

The nature of test [2]: Positive inotropic activity in perfused rabbit left atrium assessed as increase in stroke volume at 10 uM. The format is functional, Oryctolagus cuniculus, Cardiac atrium. A digest of the protocol:
as §1

For test [3], the species on record is Oryctolagus cuniculus. As to the kind of experiment: Positive inotropic activity in perfused rabbit left atrium assessed as increase in stroke volume at 10 uM/L. The note with it: Cardiac atrium, TDE = time-dependent effect. The format is functional, tissue-based. A digest of the protocol:
as §1

A short description of test [4]: Chronotropic effect in perfused rabbit left atrium assessed as heart rate at 10 uM by electrocardiogram analysis (Rvb= 152.20 +/- 0.42 Hz). In kind it is functional, Oryctolagus cuniculus, Cardiac atrium.
Test [5] can be described thus: Chronotropic effect in perfused rabbit left atrium assessed as heart rate at 10 uM by electrocardiogram analysis (Rvb= 146.80 +/- 0.09 Hz). In kind it is functional, Oryctolagus cuniculus, Cardiac atrium.

Calls of active or inactive are those of the source. The rule behind the calls is not given here.

As to `O=C(CN1CCN(Cc2ccc3cc(OCc4cccc(Cl)c4)ccc3c2)CC1)Nc1ccc2c(c1)OCC(=O)N2`, the result in the test filed under Oryctolagus cuniculus [1] was Active. On the same count and under the same terms, next, `O=C(CN1CCN(Cc2ccccc2)CC1)Nc1ccc2c(c1)OCC(=O)N2`: “Active”; `COc1ccc(CN2CCN(CC(=O)Nc3ccc4c(c3)OCC(=O)N4)CC2)cc1`: “Active”. With `O=C(CN1CCN(Cc2cccc(Cl)c2)CC1)Nc1ccc2c(c1)OCC(=O)N2`, the outcome in the test filed under Oryctolagus cuniculus [1] was Active. In the case of `O=C(CN1CCN(Cc2ccccc2Br)CC1)Nc1ccc2c(c1)OCC(=O)N2`, the Activity in test [2] is reported as 1.43%. For the molecule `O=C(CN1CCN(Cc2ccc(Cl)cc2)CC1)Nc1ccc2c(c1)OCC(=O)N2`, the outcome in the test filed under Oryctolagus cuniculus [1] was Active.

On to `O=C(CN1CCN(Cc2c(Cl)cccc2Cl)CC1)Nc1ccc2c(c1)OCC(=O)N2`, for which the result in the test filed under Oryctolagus cuniculus [1] was Active. Still for that read-out and setting: next, `O=C(CN1CCN(Cc2ccc(F)cc2)CC1)Nc1ccc2c(c1)OCC(=O)N2`: “Active”.

`Cc1[nH]c(=O)c(C#N)cc1-c1ccncc1` [MILRINONE]: in test [2], the Activity came to 1.67%. Regarding `COc1cccc(CN2CCN(CC(=O)Nc3ccc4c(c3)OCC(=O)N4)CC2)c1`, the Activity in test [2] is 3.23%.

With `COc1ccc(COc2ccc3cc(CN4CCN(CC(=O)Nc5ccc6c(c5)OCC(=O)N6)CC4)ccc3c2)cc1`, the outcome in the test listed under Oryctolagus cuniculus [1] was Active.

With `O=C(CN1CCN(Cc2ccc3cc(OCc4ccccc4)ccc3c2)CC1)Nc1ccc2c(c1)OCC(=O)N2`, the outcome in the test listed under Oryctolagus cuniculus [1] was Active.

In the case of `Cc1ccc(CN2CCN(CC(=O)Nc3ccc4c(c3)OCC(=O)N4)CC2)cc1`, the figures for the Activity (in test [2]; in the test filed under Oryctolagus cuniculus [3]; in test [4]) were 5.09%, “tde” and 142.2 Hz, respectively. On to `O=C(CN1CCN(Cc2ccc3c(c2)OCO3)CC1)Nc1ccc2c(c1)OCC(=O)N2`, for which, in the test listed under Oryctolagus cuniculus [1], the outcome was Active. On to `Cc1ccc(COc2ccc3cc(CN4CCN(CC(=O)Nc5ccc6c(c5)OCC(=O)N6)CC4)ccc3c2)cc1`, for which, in the test listed under Oryctolagus cuniculus [1], the result was Active. As for `O=C(CN1CCN(Cc2ccccc2F)CC1)Nc1ccc2c(c1)OCC(=O)N2`, the Activity in test [2] was 4.29%; in test [5], 139.1 Hz; in the test listed under Oryctolagus cuniculus [3], “tde”.
